In ChEMBL document CHEMBL1146500, “Novel caprolactones from a marine streptomycete” (2004):
Converted amounts (≈) assume the structure as drawn.

Legend:
Type in all cases: functional
Chlorella vulgaris = assay: Antimicrobial activity against Chlorella vulgaris at 70 ug by agar diffusion test; settings: read-out: IZ
Procedure, shortened: (§1)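 Agar diffusion test: 70 µg of sample applied per 9 mm diameter platelet. Read-out is the diameter of the growth-inhibition zone in mm.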

HepG2 [1] = assay: Cell cycle arrest in human HepG2 cells by accumulation at subG1 phase at 5 ug/mL after 24 hrs by PI staining
Procedure, shortened: (§2)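 HepG2 cells were exposed for 24 h, trypsinized, and washed in RPMI 1640 with 1% fetal bovine serum. They were stained 15 min at room temperature in the dark in 150 µg/mL propidium iodide, 1% Triton X-100, 1% BSA and 4 mM sodium citrate, pH 7.4. RNase A was then added for 30 min at room temperature. Output is % cells per phase, mean ± SE of three independent experiments, t-test versus control.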

HepG2 [2] = assay: Cell cycle arrest in human HepG2 cells by accumulation at S phase at 5 ug/mL after 24 hrs by PI staining; procedure, shortened: as §2
[3] = system: Streptomyces viridochromogenes; assay: Antimicrobial activity against Streptomyces viridochromogenes at 70 ug by agar diffusion test; settings: read-out: IZ; procedure, shortened: as §1
Staphylococcus aureus = assay: Antimicrobial activity against […] at 70 ug by agar diffusion test; settings: read-out: IZ; procedure, shortened: as §1
Candida albicans = assay: Antimicrobial activity against Candida albicans at 70 ug by agar diffusion test; settings: read-out: IZ; procedure, shortened: as §1
MCF7 = assay: Cytotoxicity against human MCF7 cells
Procedure, shortened: (§3)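 In vitro growth inhibition of human cancer cell lines was measured following the NCI guidelines. Cell lines: HM02 (gastric adenocarcinoma), HepG2 (hepatocellular carcinoma) and MCF 7 (breast adenocarcinoma).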

Escherichia coli = assay: Antimicrobial activity against Escherichia coli at 70 ug by agar diffusion test; settings: read-out: IZ; procedure, shortened: as §1
Chlorella sorokiniana = assay: Antimicrobial activity against Chlorella sorokiniana at 70 ug by agar diffusion test; settings: read-out: IZ; procedure, shortened: as §1
HepG2 [4] = assay: Cytotoxicity against human HepG2 cells; procedure, shortened: as §3
HepG2 [5] = assay: Cell cycle arrest in human HepG2 cells by accumulation at G2/M phase at 5 ug/mL after 24 hrs by PI staining; procedure, shortened: as §2
[6] = Cytotoxicity against human HM02 cells; procedure, shortened: as §3
HepG2 [7] = assay: Cell cycle arrest in human HepG2 cells by accumulation at G1 phase at 5 ug/mL after 24 hrs by PI staining; procedure, shortened: as §2
Artemia salina = assay: Antimicrobial activity against Artemia salina at 70 ug by agar diffusion test; settings: read-out: IZ; procedure, shortened: as §1
Desmodesmus subspicatus = assay: Antimicrobial activity against Scenedesmus subspicatus at 70 ug by agar diffusion test; settings: read-out: IZ; procedure, shortened: as §1
Rhizomucor miehei = assay: Antimicrobial activity against Mucor miehei at 70 ug by agar diffusion test; settings: read-out: IZ; procedure, shortened: as §1
Bacillus subtilis = assay: Antimicrobial activity against Bacillus subtilis at 70 ug by agar diffusion test; settings: read-out: IZ; procedure, shortened: as §1

Row | Compound | zone of inhibition at 70 µg/disc (Chlorella vulgaris) [mm] | Activity (HepG2 [1]) [%] | Activity (HepG2 [2]) [%] | zone of inhibition at 70 µg/disc [3] [mm] | zone of inhibition at 70 µg/disc (Staphylococcus aureus) [mm] | zone of inhibition at 70 µg/disc (Candida albicans) [mm] | GI50 (MCF7) [µg/mL] | TGI (MCF7) [µg/mL] | zone of inhibition at 70 µg/disc (Escherichia coli) [mm] | zone of inhibition at 70 µg/disc (Chlorella sorokiniana) [mm] | GI50 (HepG2 [4]) [µg/mL] | TGI (HepG2 [4]) [µg/mL] | Activity (HepG2 [5]) [%] | GI50 [6] [µg/mL] | TGI [6] [µg/mL] | Activity (HepG2 [7]) [%] | zone of inhibition at 70 µg/disc (Artemia salina) [mm] | zone of inhibition at 70 µg/disc (Desmodesmus subspicatus) [mm] | zone of inhibition at 70 µg/disc (Rhizomucor miehei) [mm] | zone of inhibition at 70 µg/disc (Bacillus subtilis) [mm]
1 | CC[C@H](C)CCC[C@H]1CCCCC(=O)O1 | 15 | 5.7 | 11 | 15 | 11 | 11 | 0.12 (≈ 0.565 µM) | 2.6 (≈ 12.2 µM) | 0 | 22 | 1.4 (≈ 6.59 µM) | 5.7 (≈ 26.8 µM) | 9.8 | 1.9 (≈ 8.95 µM) | 5.6 (≈ 26.4 µM) | 73.7 | 0 | 20 | 15 | 0
2 | CC(C)CCC[C@H]1CCCCC(=O)O1 | 11 | – | – | 13 | 0 | 0 | 0.11 (≈ 0.555 µM) | 4 (≈ 20.2 µM) | 0 | 12 | 2.2 (≈ 11.1 µM) | 6.8 (≈ 34.3 µM) | – | 2.7 (≈ 13.6 µM) | 6.1 (≈ 30.8 µM) | – | 0 | 11 | 11 | 0
